≈ marks a conversion by molar mass, not a printed value. Calls of active or inactive are those of the source. The rule behind the calls is not given here.
Tests used:
[1] = system: CCRF-CEM; assay: Cytotoxicity against human CEM cells at 100 ug/ml; type: cell-based
[2] = Cytotoxicity against CRFK cells at 100 ug/ml; type: cell-based, Felis catus; settings: cat
[3] = system: Human alphaherpesvirus 3; assay: Antiviral activity against Varicella Zoster Virus infected in human HEL cells assessed as inhibition of virus-induced cytopathicity upto 200 uM administered after 1 hr virus adsorption period; type: functional, organism-based
[4] = system: HeLa; assay: Cytotoxicity against human HeLa cells at 100 ug/ml; type: cell-based
[5] = molecular target: Thymidylate kinase (Mycobacterium tuberculosis, UniProt P9WKE1); assay: Inhibition of Mycobacterium tuberculosis Thymidylate kinase
[6] = system: Influenza A virus; assay: Antiviral activity against Influenza A virus H3N2 infected in MDCK cells assessed as inhibition of virus-induced cytopathicity upto 200 uM administered after 1 hr virus adsorption period; type: functional, organism-based
[7] = system: Mammalian orthoreovirus 1; assay: Antiviral activity against Reovirus 1 infected in Vero cells assessed as inhibition of virus-induced cytopathicity upto 200 uM administered after 1 hr virus adsorption period; type: functional, organism-based
Outline: (§1)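 Confluent cell monolayers (HEL for HSV-1 and HSV-2; Vero for parainfluenza-3, reovirus-1, Sindbis and Punta Toro; HeLa for Coxsackie B4 and RSV) in 96-well plates were inoculated with 100 CCID50 of virus. After 1 h adsorption, unbound virus was removed. Cells were then kept with compound at 200, 40, 8… μM. Cytopathicity was scored once untreated infected controls reached full CPE.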

[8] = system: Vaccinia virus; assay: Antiviral activity against Vaccinia virus infected in HEL cells assessed as inhibition of virus-induced cytopathicity upto 200 uM administered after 1 hr virus adsorption period; type: functional, organism-based; settings: Orthopoxvirus vaccinia
[9] = system: Feline coronavirus; assay: Antiviral activity against Feline coronavirus infected in CRFK cells assessed as inhibition of virus-induced cytopathicity upto 200 uM administered after 1 hr virus adsorption period; type: functional, organism-based
[10] = molecular target: T1, Deoxynucleoside kinase (Drosophila melanogaster, UniProt Q9XZT6); assay: Inhibition of Drosophila melanogaster deoxynucleoside kinase assessed as inhibition of [methyl-3H]dThd phosphorylation after 30 mins by scintillation counting
T1 sequence (Q9XZT6 whole entry): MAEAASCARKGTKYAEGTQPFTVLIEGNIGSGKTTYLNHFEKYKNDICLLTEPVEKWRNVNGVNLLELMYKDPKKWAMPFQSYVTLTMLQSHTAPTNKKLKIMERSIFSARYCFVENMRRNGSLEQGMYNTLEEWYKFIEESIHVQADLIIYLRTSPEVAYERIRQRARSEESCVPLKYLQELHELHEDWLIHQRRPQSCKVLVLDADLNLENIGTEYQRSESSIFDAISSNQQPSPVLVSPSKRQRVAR
Outline: (§2)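 Recombinant enzyme (TK-1, TK-2, HSV-1 TK, VZV TK or Drosophila dNK) was used in 50 mM Tris/HCl pH 8.0 with 2.5 mM MgCl2, 10 mM DTT, 0.5 mM CHAPS, 3 mg/mL BSA, 2.5 mM ATP and 1 µM [methyl-3H]dThd. Compound was added as 5-fold dilutions, and reactions ran 30 min at 37 °C, still linear. Mixtures were spotted on DE-81 disks, washed in ammonium formate, water and ethanol, then scintillation counted. IC50 was determined.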

[11] = system: Human alphaherpesvirus 1; assay: Antiviral activity against TK-deficient Herpes simplex virus type 1 infected in HEL cells assessed as inhibition of virus-induced cytopathicity upto 200 uM administered after 1 hr virus adsorption period; type: functional, organism-based
[12] = molecular target: T2, Thymidine kinase 2, mitochondrial (Homo sapiens, UniProt O00142); assay: Inhibition of human mitochondrial TK2 assessed as inhibition of [methyl-3H]dThd phosphorylation after 30 mins by scintillation counting; outline: as §2
T2 sequence (O00142 whole entry): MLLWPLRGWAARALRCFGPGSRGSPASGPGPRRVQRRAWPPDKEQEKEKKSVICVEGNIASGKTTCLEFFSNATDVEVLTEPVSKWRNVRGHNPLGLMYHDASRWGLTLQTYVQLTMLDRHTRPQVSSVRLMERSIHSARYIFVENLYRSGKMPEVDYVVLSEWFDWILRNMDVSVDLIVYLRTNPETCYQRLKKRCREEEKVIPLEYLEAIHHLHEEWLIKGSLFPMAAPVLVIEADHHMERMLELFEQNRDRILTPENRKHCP

[13] = system: Coxsackievirus B4; assay: Antiviral activity against Coxsackievirus B4 infected in HeLa cells assessed as inhibition of virus-induced cytopathicity upto 200 uM administered after 1 hr virus adsorption period; type: functional, organism-based; outline: as §1
[14] = system: Vesicular stomatitis virus; assay: Antiviral activity against Vesicular stomatitis virus infected in HEL cells assessed as inhibition of virus-induced cytopathicity upto 200 uM administered after 1 hr virus adsorption period; type: functional, organism-based
[15] = system: HEL; assay: Cytotoxicity against human HEL cells at 100 ug/ml; type: cell-based
[16] = system: Human immunodeficiency virus 2; assay: Antiviral activity against Human immunodeficiency virus type 2 ROD infected in human CEM cells assessed as inhibition of virus-induced giant cell formation after 4 days by microscopic method; type: functional, organism-based; settings: ISOLATE ROD, CCRF-CEM
Outline: (§3)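 CEM cells (~3×10^5 cells/cm³) were infected with 100 CCID50/mL of HIV-1(IIIB) or HIV-2(ROD) and seeded into wells containing serial compound dilutions. After 4 days at 37 °C, giant (syncytium) cell formation was scored microscopically.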

[17] = system: Human immunodeficiency virus 1; assay: Antiviral activity against Human immunodeficiency virus 1 3B infected in human CEM cells assessed as inhibition of virus-induced giant cell formation after 4 days by microscopic method; type: functional, organism-based; settings: CCRF-CEM; outline: as §3
[18] = system: Influenza A virus; assay: Antiviral activity against influenza A virus H1N1 infected in MDCK cells assessed as inhibition of virus-induced cytopathicity upto 200 uM administered after 1 hr virus adsorption period; type: functional, organism-based
[19] = system: MDCK; assay: Cytotoxicity against MDCK cells at 100 ug/ml; type: cell-based, Canis lupus familiaris; settings: dog
[20] = system: Human alphaherpesvirus 2; assay: Antiviral activity against Herpes simplex virus type 2 infected in HEL cells assessed as inhibition of virus-induced cytopathicity upto 200 uM administered after 1 hr virus adsorption period; type: functional, organism-based; outline: as §1
[21] = Non-competitive inhibition of Herpes simplex virus type 1 thymidine kinase assessed as inhibition of [methyl-3H]dThd phosphorylation by scintillation counting; parameters: species or system Human alphaherpesvirus 1
[22] = system: Respiratory syncytial virus; assay: Antiviral activity against Respiratory syncytial virus infected in HeLa cells assessed as inhibition of virus-induced cytopathicity upto 200 uM administered after 1 hr virus adsorption period; type: functional, organism-based; outline: as §1
[23] = system: Human respirovirus 3; assay: Antiviral activity against Parainfluenza virus 3 infected in Vero cells assessed as inhibition of virus-induced cytopathicity upto 200 uM administered after 1 hr virus adsorption period; type: functional, organism-based; outline: as §1
[24] = Inhibition of varicella zoster virus thymidine kinase assessed as inhibition of [methyl-3H]dThd phosphorylation after 30 mins by scintillation counting; parameters: species or system Human alphaherpesvirus 3; outline: as §2
[25] = Inhibition of Herpes simplex virus type 1 thymidine kinase assessed as inhibition of [methyl-3H]dThd phosphorylation after 30 mins by scintillation counting; parameters: species or system Human alphaherpesvirus 1; outline: as §2
[26] = system: Vero; assay: Cytotoxicity against african green monkey Vero cells at 100 ug/ml; type: cell-based; settings: chlorocebus sabaeus
[27] = system: Sindbis virus; assay: Antiviral activity against Sindbis virus infected in Vero cells assessed as inhibition of virus-induced cytopathicity upto 200 uM administered after 1 hr virus adsorption period; type: functional, organism-based; outline: as §1
[28] = system: Punta Toro virus; assay: Antiviral activity against Punta Toro virus infected in Vero cells assessed as inhibition of virus-induced cytopathicity upto 200 uM administered after 1 hr virus adsorption period; type: functional, organism-based; outline: as §1
[29] = system: Influenza B virus; assay: Antiviral activity against influenza B virus infected in MDCK cells assessed as inhibition of virus-induced cytopathicity upto 200 uM administered after 1 hr virus adsorption period; type: functional, organism-based
[30] = system: Human alphaherpesvirus 1; assay: Antiviral activity against Herpes simplex virus type 1 infected in HEL cells assessed as inhibition of virus-induced cytopathicity upto 200 uM administered after 1 hr virus adsorption period; type: functional, organism-based; outline: as §1
[31] = system: Human betaherpesvirus 5; assay: Antiviral activity against Human cytomegalovirus infected in human HEL cells assessed as inhibition of virus-induced cytopathicity upto 200 uM administered after 1 hr virus adsorption period; type: functional, organism-based

Thymidylate kinase, sequence (P9WKE1 whole entry): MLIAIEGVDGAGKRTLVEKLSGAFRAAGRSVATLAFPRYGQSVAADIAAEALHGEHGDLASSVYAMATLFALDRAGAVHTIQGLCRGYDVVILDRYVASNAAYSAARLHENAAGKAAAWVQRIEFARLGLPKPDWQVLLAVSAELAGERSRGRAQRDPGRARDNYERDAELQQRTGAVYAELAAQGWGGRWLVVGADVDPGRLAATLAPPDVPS

## Cc1cn([C@H]2C[C@@H](O)CO2)c(=O)[nH]c1=O
[1]
  Activity: Non-toxic
[2]
  Activity: Non-toxic
[3]
  inhibition: inactive
[4]
  Activity: Non-toxic
[5]
  Ki: 18 µM
[6]
  inhibition: inactive
[7]
  inhibition: inactive
[8]
  inhibition: inactive
[9]
  inhibition: inactive
[10]
  IC50: ≥ 942 µM
[11]
  inhibition: inactive
[12]
  IC50: 429 µM
[13]
  inhibition: inactive
[14]
  inhibition: inactive
[15]
  Activity: Non-toxic
[16]
  inhibition: inactive
[17]
  inhibition: inactive
[18]
  inhibition: inactive
[19]
  Activity: Non-toxic
[20]
  inhibition: inactive
[21]
  Ki: 20 µM
[22]
  inhibition: inactive
[23]
  inhibition: inactive
[24]
  IC50: 26 µg/mL (≈ 123 µM)
[25]
  IC50: 14 µg/mL (≈ 66 µM)
[26]
  Activity: Non-toxic
[27]
  inhibition: inactive
[28]
  inhibition: inactive
[29]
  inhibition: inactive
[30]
  inhibition: inactive
[31]
  inhibition: inactive
